{"source": "paper PMC4879609", "about": "(Molecular microbiology, 2016)", "molecules": {"B1": {"name": "Leishmania donovani inosine 5'-monophosphate dehydrogenase (enzyme, UniProt P21620 1-514, looked up)", "chain": "MATNNANYRIKTIKDGCTAEELFRGDGLTYNDFIILPGFIDFGAADVNISGQFTKRIRLHIPIVSSPMDTITENEMAKTMALMGGVGVLHNNCTVERQVEMVKSVKAYRNGFISKPKSVPPNTPISNIIRIKEEKGISGILVTENGDPHGKLLGIVCTKDIDYVKNKDTPVSAVMTRREKMTVERAPIQLEEAMDVLNRSRYGYLPIVNENDEVVNLCSRRDAVRARDYPHSTLDKSGRLICAAATSTRPEDKRRVAALADVGVDVLVLDSSQGNTIYQIAFIKWVKSTYPHLEVVAGNVVTQDQAKNLIDAGADGIRIGMGSGSICITQEVLACGRPQGTAVYKVAQYCASRGVPCTADGGLRQVGDICKALAIGANCAMLGGMLSGTTETPGEYFFKGGVRLKVYRGMGSLEAMSQGKESGKRYLSENEAVQVAQGVSGNVVDKGSAAKLIAYVSKGLQQSAQDIGEISFDAIREKMYAGQVLFSRRSPTAQGEGGVHSLHSYEKKLFAAKM"}}, "key": {"LmGMPR [1]": {"target": "T1, LmGMPR (Leishmania major, UniProt Q4QEB3)", "T1 sequence (Q4QEB3 1-492)": "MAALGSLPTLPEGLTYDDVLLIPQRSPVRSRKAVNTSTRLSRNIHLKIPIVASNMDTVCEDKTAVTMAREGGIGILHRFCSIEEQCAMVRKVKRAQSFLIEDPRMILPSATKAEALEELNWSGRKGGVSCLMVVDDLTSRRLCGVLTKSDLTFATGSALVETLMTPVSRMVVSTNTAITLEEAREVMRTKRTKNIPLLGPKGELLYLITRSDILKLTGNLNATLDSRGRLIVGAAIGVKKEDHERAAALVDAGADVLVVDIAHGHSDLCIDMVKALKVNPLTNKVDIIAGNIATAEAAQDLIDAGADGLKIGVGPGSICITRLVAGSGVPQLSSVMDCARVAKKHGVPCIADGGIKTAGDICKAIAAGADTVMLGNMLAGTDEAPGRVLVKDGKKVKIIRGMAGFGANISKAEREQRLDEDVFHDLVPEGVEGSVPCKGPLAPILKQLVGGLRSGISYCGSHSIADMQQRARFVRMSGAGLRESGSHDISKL", "assay": "Steady-state kinetic analysis of LmGMPR", "assay_type": "biochemical, L. major", "details": "for Increase in NADPH Km value: saturating concentrations of GMP"}, "LmGMPR [2]": {"target": "T1, LmGMPR", "assay": "Fluorescence titration of nucleotide binding to full length LmGMPR", "parameters": "species or system L. major"}, "[3]": {"target": "LmGMPR CBS domain (His6-gmpr92-222) (Leishmania major, UniProt Q4QEB3)", "assay": "Intrinsic fluorescence binding to LmGMPR CBS domain", "parameters": "species or system L. major"}, "LdIMPDH [4]": {"target": "T2, LdIMPDH (Leishmania donovani, UniProt P21620)", "assay": "biochemical", "assay_type": "binding"}, "[5]": {"target": "LdIMPDH CBS domain (His6-impdh112-223) (Leishmania donovani, UniProt P21620)", "assay": "Intrinsic fluorescence binding to LdIMPDH CBS domain", "parameters": "species or system L. donovani"}, "LmGMPR [6]": {"target": "T1, LmGMPR", "assay": "Rate zonal centrifugation, quaternary structure of LmGMPR", "parameters": "species or system L. major", "details": "saturating (1.0 mM) nucleotide, 5–40% glycerol gradient", "procedure,_shortened": "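Recombinant LmGMPR expressed in GMPR-deficient E. coli and purified by ammonium sulfate fractionation and Cibacron blue chromatography. Spun at 34,000 rpm for 16 h at 4 °C; 50 μg bovine hemoglobin as internal standard.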"}, "LdIMPDH [7]": {"target": "T2, LdIMPDH", "assay": "Rate zonal centrifugation, quaternary structure of LdIMPDH", "parameters": "species or system L. donovani", "details": "saturating nucleotide, glycerol gradient"}, "Leishmania": {"tested_on": "Leishmania", "assay": "Leishmania growth in media with defined purine source in presence of MPA", "assay_type": "cell-based", "details": "media supplemented with either guanine or xanthine (Fig. S2)"}, "[8]": {"target": "eukaryotic IMPDH enzymes, including human and Leishmania", "details": "literature values; cited from earlier work"}, "[9]": {"target": "Leishmania major guanosine 5'-monophosphate reductase (Leishmania major)", "assay": "rate zonal centrifugation on a glycerol gradient"}, "LdIMPDH [10]": {"target": "T2, LdIMPDH", "details": "read-out: inhibition constant (Ki); ref Dobie et al., 2007; cited from earlier work"}, "[11]": {"target": "the molecule itself", "assay": "rate zonal centrifugation on a glycerol gradient"}, "[12]": {"target": "the molecule itself", "assay": "rate zonal centrifugation on a glycerol gradient", "remark": "listed apart in the source"}, "[13]": {"details": "read-out: Kd1, 26 μM LmGMPR, no NADPH, fluorescence at 335 nm"}, "[14]": {"details": "20 μM LdIMPDH, single phase binding isotherm"}}, "note": "Several values for one entry are separate records, joined by “and”; a condition that tells them apart may be missing. Equal entries are not always repeated. Where two headings read alike, the source gives them in different places."}
{"molecule": "[Mg+2]", "note": "[Mg^2+]", "values": [{"measurement": "Effect on LmGMPR enzymatic activity", "setting": "LmGMPR [1]; added to the reaction buffer", "value": "no significant affect on enzymatic activity"}]}
{"molecule": "Nc1ncnc2c1ncn2[C@@H]1O[C@H](COP(=O)(O)OP(=O)(O)OP(=O)(O)O)[C@@H](O)[C@H]1O", "note": "[ATP]", "values": [{"measurement": "Decrease in Vmax value", "setting": "LmGMPR [1]; 1.0 mM ATP", "value": "~ 4 fold"}, {"measurement": "Increase in GMP Ks (Km) value", "setting": "LmGMPR [1]; 1.0 mM ATP", "value": "10 fold and ~ 10 fold"}, {"measurement": "Increase in NADPH Km value", "setting": "LmGMPR [1]", "value": "~ 2 fold"}, {"measurement": "Kd", "setting": "LmGMPR [2]; [13]", "value": "87 ± 24", "unit": "µM"}, {"measurement": "Binding saturation", "setting": "[3]; up to 3.0 mM", "value": "saturation binding was not attained"}, {"measurement": "Kd", "setting": "LdIMPDH [4]; [14]", "value": "130 ± 11", "unit": "µM"}, {"measurement": "Kd", "setting": "[5]; intrinsic fluorescence changes", "value": "148 ± 19", "unit": "µM"}, {"measurement": "Quaternary structure of LmGMPR", "setting": "LmGMPR [6]", "value": "monomeric and dimeric forms"}, {"measurement": "Quaternary structure of LdIMPDH", "setting": "LdIMPDH [7]", "value": "tetrameric structure"}]}
{"molecule": "Nc1nc2c(ncn2[C@@H]2O[C@H](COP(=O)(O)OP(=O)(O)OP(=O)(O)O)[C@@H](O)[C@H]2O)c(=O)[nH]1", "note": "[GTP]", "values": [{"measurement": "Decrease in GMP Ks value", "setting": "LmGMPR [1]; 10 μM GTP", "value": "~ 3 fold"}, {"measurement": "Increase in Vmax value", "setting": "LmGMPR [1]; 10 μM GTP", "value": "~ 8 fold"}, {"measurement": "Increase in NADPH Km value", "setting": "LmGMPR [1]", "value": "~ 2 fold"}, {"measurement": "Utilization as substrate by LmGMPR", "setting": "LmGMPR [1]; steady state kinetic analysis", "value": "not utilized as a substrate"}, {"measurement": "Kd", "setting": "LmGMPR [2]; [13]", "value": "16 ± 1", "unit": "µM"}, {"measurement": "Kd", "setting": "[3]; single phase binding isotherm, 35 μM His6-gmpr92-222", "value": "188 ± 19", "unit": "µM"}, {"measurement": "Kd", "setting": "LdIMPDH [4]; [14]", "value": "67 ± 5", "unit": "µM"}, {"measurement": "Quaternary structure of LmGMPR", "setting": "LmGMPR [6]", "value": "stabilized the formation of the LmGMPR tetramer"}]}
{"molecule": "COc1c(C)c2c(c(O)c1C/C=C(\\C)CCC(=O)O)C(=O)OC2", "note": "[MPA, mycophenolic acid]", "values": [{"measurement": "Ki", "setting": "LmGMPR [1]", "value": "~20", "unit": "µM"}, {"measurement": "Mode of inhibition of LmGMPR", "setting": "LmGMPR [1]", "value": "competitive inhibitor of NADPH"}, {"measurement": "Effect on parasite growth", "setting": "Leishmania", "value": "refractory to MPA"}, {"measurement": "Ki", "setting": "[8]", "value": "0.004 to 0.02", "unit": "µM"}]}
{"molecule": "O=c1[nH]cnc2nc[nH]c12", "note": "[hypoxanthine]", "values": [{"measurement": "Binding to LdIMPDH", "setting": "LdIMPDH [4]; concentration of 2.0 mM", "value": "no significant binding"}, {"measurement": "Binding to LdIMPDH CBS domain", "setting": "[5]", "value": "no saturable binding"}]}
{"molecule": "NC(=O)C1=CN([C@@H]2O[C@H](COP(=O)(O)OP(=O)(O)OC[C@H]3O[C@@H](n4cnc5c(N)ncnc54)[C@H](OP(=O)(O)O)[C@@H]3O)[C@@H](O)[C@H]2O)C=CC1", "note": "[NADPH]", "values": [{"measurement": "Kd", "setting": "LmGMPR [2]; absence of GMP, shift of NADPH emission λmax, excitation 340 nm, equation 3", "value": "27 ± 4", "unit": "µM"}]}
{"molecule": "Leishmania major guanosine 5'-monophosphate reductase (enzyme)", "values": [{"measurement": "stoichiometry N", "setting": "[9]", "value": 2}]}
{"molecule": "Nc1nc2c(ncn2[C@@H]2O[C@H](COP(=O)(O)O)[C@@H](O)[C@H]2O)c(=O)[nH]1", "note": "[GMP, guanosine 5′-monophosphate]", "values": [{"measurement": "Kd", "setting": "LmGMPR [2]", "value": "20 ± 2", "unit": "µM"}, {"measurement": "Kd", "setting": "[3]", "value": "333 ± 27", "unit": "µM"}, {"measurement": "Kd", "setting": "LdIMPDH [4]", "value": "66 ± 7", "unit": "µM"}, {"measurement": "Quaternary structure of LmGMPR", "setting": "LmGMPR [6]", "value": "stabilized the formation of the LmGMPR tetramer"}, {"measurement": "Quaternary structure of LdIMPDH", "setting": "LdIMPDH [7]", "value": "tetrameric structure"}, {"measurement": "Ki", "setting": "LdIMPDH [10]", "value": "~200", "unit": "µM"}]}
{"molecule": "NC(=O)C1=CN([C@@H]2O[C@H](COP(=O)(O)OP(=O)(O)OC[C@H]3O[C@@H](n4cnc5c(N)ncnc54)[C@H](O)[C@@H]3O)[C@@H](O)[C@H]2O)C=CC1", "note": "[NADH]", "values": [{"measurement": "Use as hydride donor for reductive deamination of GMP", "setting": "LmGMPR [1]; NADH up to 5.0 mM", "value": "failed to induce the reductive deamination of GMP"}]}
{"molecule": "Nc1ncnc2c1ncn2[C@@H]1O[C@H](COP(=O)(O)O)[C@@H](O)[C@H]1O", "note": "[AMP]", "values": [{"measurement": "Quaternary structure of LdIMPDH", "setting": "LdIMPDH [7]", "value": "tetrameric structure"}]}
{"molecule": "B1", "values": [{"measurement": "stoichiometry N", "setting": "[11]", "value": 4}, {"measurement": "stoichiometry N", "setting": "[12]", "value": 2}]}
